High-throughput results deposited in PubChem by several laboratories.
SKN-1 block = suppressors of acrylamide-induced Pgst-4::GFP reporter in worms, primary screen, SKN-1 inhibitor project, whole organism, uHTS, GFP/RFP fluorescence ratio, strain VP596; 360,000 compounds, 0.49% hits; AID 624304, 2012; inhibition, % at 21.8 µM; C. elegans VP596 Pgst-4::GFP/RFP ratio, 24 h;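 active = interference check ratio from 0.5 to 1.5 plus GFP to RFP signal ratio inhibition reaching or exceeding a fixed threshold, cut at about 30% in these data, passing the limit was not always enough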
TbMetRS inhib = T. brucei MetRS inhibitors, primary screen, biochemical, luminescence | methionyl-tRNA synthetase (Trypanosoma brucei brucei) | purified T. brucei MetRS, ATP depletion, Kinase-Glo luminescence | inhibition, % at 11.9 µM | 360,000 compounds, 0.4% hits;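 active = inhibition above a per-plate cutoff of the control wells' mean inhibition plus 3 SD, cut at about 5.5% in these data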;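 also: 0% = DMSO wells median and 100% = median of wells with control inhibitor compound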
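Test system – parasite MetRS enzyme · Reagent – substrates ATP, L-methionine and bulk Escherichia coli tRNA · Doses – 11.9 µM compound single dose, 0.9% DMSO · Times – 15 min enzyme-compound preincubation, 2 h reaction, 10 min detection, 25 °C · Signal – Kinase-Glo luminescence, ATP depletion format · Controls – DMSO-only wells as low control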
Arrestin-AP2 inh = inhibitors of beta-arrestin/AP2 binding, primary screen, biochemical, GPCR trafficking, flow cytometry; FITC-arrestin peptide / GST-AP2 beads; AP2 beta2 appendage carries R879A mutation; inhibition, % at 10 µM; 340,000 compounds, 0.31% hits; AID 504490, 2011;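 active = inhibition above a set limit, near 3 SD of compounds lacking own fluorescence, cut at about 54% in these data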;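 also: plate controls were DMSO wells for no effect and 5 µM unlabelled arrestin peptide for full effect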
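Measured by: flow cytometry, FL1 (488/535 nm); Material: AP2 appendage R879A on GSH beads; Evaluation: percent response; Timing: pre-incubation 12 min, peptide binding 1 h, room temperature; Also added: 50 nM FITC-arrestin peptide; Medium: PBS with 0.05% Tween 20 and 0.1% BSA.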
Rin1 Abl inh = inhibitors of Rin1-Abl protein binding, primary screen, biochemical, TR-FRET. Tyrosine-protein kinase ABL1 (Homo sapiens) + Ras and Rab interactor 1 (Homo sapiens), …. inhibition, % at 7.35 µM. 360,000 compounds, 0.4% hits; in the data active = inhibition above about 5%, passing the limit was not always enough
MT1-MMP act inh = blockers of MT1-MMP proenzyme processing, primary screen, HT1080 RFP-PRO-GFP cells, GFP/RFP fluorescence; Matrix metalloproteinase-14 (Homo sapiens), P50281; GFP/RFP ratio fluorescence, overnight; percent of plate control window, DMSO zero; GFP/RFP ratio change, % at 20 µM; 360,000 compounds, 0.061% hits;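 active = GFP/RFP ratio change of at least 30% with cell ATP level not reduced by more than half and red fluorescence within 50% of control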
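Test system: HT1080 RFP-PRO-GFP cells; Benchmarks: DMSO and RFP-L50D-GFP cell wells; Timing: cells overnight before dosing, compound overnight, 37 °C, 5% CO2; Compound: one 20 µM compound dose with 1% DMSO; Read-out: GFP/RFP fluorescence ratio.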
Arr AP2 CP1 = inhibitors of arrestin peptide binding to AP2, confirmation, biochemical, cherry pick 1, flow cytometry beads; shares compounds with Arrestin-AP2 inh; GST-AP2 beads, FITC arrestin peptide binding; GST-fused beta2-adaptin appendage, R879A mutant; inhibition, % at 10 µM; 1,300 compounds, 2% hits;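 active = inhibition above a set limit, roughly 3 SD of non-fluorescent compound noise, cut at about 38% in these data; inactive = inhibition at or below that limit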;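 also: loss of bead fluorescence from 50 nM FITC arrestin peptide bound to appendage; 0% = negative control wells and 100% = excess unlabelled arrestin peptide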
GST-FITC bead = GST-fluorescein capture on glutathione beads, confirmation, artefact control for arrestin-AP2 inhibitor project, biochemical, cherry pick 1, flow cytometry; shares compounds with Arrestin-AP2 inh; GST-fluorescein binding to GSH beads, fluorescence, counter-screen; 1,300 compounds, 2% hits; inhibition, % at 10 µM;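 active = inhibition above 50%, about 3 SD of the inhibition seen with non-fluorescent compounds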;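 also: fluorescein maleimide labelled GST captured on 4 micron glutathione beads; higher means more loss of bead fluorescence from quenching or blocked binding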
* hit, by the source's call; / = no result shown. In the library only some 1.6% were active in any assay of this set; here they are far more common.

SMILES	SKN-1 block	TbMetRS inhib	Arrestin-AP2 inh	Rin1 Abl inh	MT1-MMP act inh	Arr AP2 CP1	GST-FITC bead
O=C(CN1CCN(Cc2ccccc2)CC1)Nc1cccc(Cl)c1Cl	19	0	/	-3	0	/	/
O=C(CSc1nc2ccccc2c(=O)n1Cc1ccc(F)cc1)NCc1cccs1	-3	0	87*	2	0	24	181*
Cc1cc(C)cc(NC(=S)N(Cc2ccc(Cl)cc2)Cc2ccc(C(=O)O)cc2)c1	6	0	-6	-2	5	/	/
Cc1ccc(C(=O)N2CCN(c3ccc(NC(=S)NC(=O)c4cccs4)cc3)CC2)cc1	-3	-2	-4	2	-8	/	/
CCCc1c(-c2ccc(F)cc2)ncn1Cc1ccccc1OC	-1	-1	/	/	-2	/	/
CCc1nc2c(OCCC3CCCCC3)cccn2c1N(C)C(=O)c1ccc(C)cc1	12	-1	/	0	-19	/	/
CC(Sc1ccc(Cl)cc1)C(=O)N(C)CC(=O)Nc1ccc(N2CCOCC2)cc1 (stereo not given)	-2	-1	56*	0	1	5	-7
COC(=O)c1nc2ccc(N3CCOCC3)cc2c(C)c1C(=O)OC	5	-1	57*	-1	-1	-1	5
Cc1nnc(SCCn2c(Br)nc3c2c(=O)[nH]c(=O)n3C)s1	6	0	95*	0	-1	-10	-3
Cc1ccc(C(=O)Nc2nc(C(N)Cc3ccc(C(F)(F)F)cc3)cs2)cc1 (stereo not given)	-5	0	/	3	-4	/	/
COCCNC(=O)C1(C)CCCN(Cc2ccc3ccccc3c2Br)C1 (stereo not given)	4	0	/	-6	8	/	/
O=C(N/N=C/c1cccn1-c1ccccc1)c1ccncc1	-15	0	58*	-1	-2	0	-7
C[C@H](O)[C@@H]1C(=O)N2CCc3c([nH]c4ccccc34)[C@@H]2C[C@@H]1N(C)C(=O)Nc1ccccc1	3	2	/	-4	-1	/	/
COc1ccc(Nc2nc(-c3ccc(OC)cc3)cs2)cc1	7	0	-17	3	1	/	/
Cc1nc(OCC(=O)c2ccc(Cl)cc2)c(C#N)c2c1COC(C)(C)C2	-3	0	91*	0	3	3	-3
CC(C)(C)S(=O)N1Cc2cc(CO)ccc2[C@H]1CCO (stereo not given in full)	-10	-2	/	1	-1	/	/
CCOC(=O)C1=C(COC(=O)c2ccc(C)s2)NC(=O)NC1C (stereo not given)	-3	-1	31	2	7	/	/
COc1cccc(NC(=O)CN(C)C(=O)c2ccc(-n3cncn3)c([N+](=O)[O-])c2)c1	-7	1	18	2	3	/	/
Cc1ccc(-c2csc3ncnc(N4CCN(c5ccccc5O)CC4)c23)cc1	2	-1	4	-2	-11	/	/
C[C@H](CO)N1C[C@H](C)[C@H](CN(C)Cc2ccncc2)Oc2ccc(NC(=O)Nc3ccc(C(F)(F)F)cc3)cc2CC1=O	-8	-1	-4	3	1	/	/
O=C(Nc1nccs1)c1ccc(Br)cc1	25	0	8	1	0	/	/
Cc1ccc2nc(-c3ccc(SCC(=O)Nc4nnc(C)s4)nc3)[nH]c2c1	5	4	0	0	4	/	/
c1ccc(CN2CCC(Nc3ncnc4sccc34)CC2)cc1	-17	-1	19	-2	1	/	/
COC(=O)c1cc(OC)c(OC)cc1NC(=S)N1CCCC1	-2	-1	56*	-1	6	2	-5
Cc1ccc(-c2nc(NC(=O)c3ccc(S(=O)(=O)N(CCC#N)CCC#N)cc3)sc2-c2ccccc2)cc1	12	-1	63*	-2	-3	0	-3
SMILES	SKN-1 block	TbMetRS inhib	Arrestin-AP2 inh	Rin1 Abl inh	MT1-MMP act inh	Arr AP2 CP1	GST-FITC bead
COc1ccc(C(=O)Nc2ccc(N3CCN(C)CC3)cc2)cc1OC	-14	0	65*	1	1	4	4
COc1ccc(OC)c(C2C(C(=O)c3ccc(C)o3)=C(O)C(=O)N2c2cc(C)on2)c1 (stereo not given)	1	0	59*	0	5	-1	-5
Cc1ccc(F)cc1C(=O)N1CCCCC1c1cc(C(=O)NC(C)C)no1 (stereo not given)	-14	0	/	-6	0	/	/
COc1ccc(OC)c(CN2CCN(C(=O)CCC(=O)c3cccs3)CC2)c1	34	0	55*	3	7	0	0
COc1ccccc1/C=C/C(=O)OCC(=O)c1c[nH]c2ccccc12	-10	0	0	2	1	/	/
CNC(=S)Nc1ccc(-c2nc3ccc(C)cc3s2)cc1	18	-1	33	0	2	/	/
Cc1noc(C)c1S(=O)(=O)N(C)C[C@H]1Oc2c(NC(=O)Nc3ccc(C(F)(F)F)cc3)cccc2C(=O)N([C@H](C)CO)C[C@@H]1C	8	1	3	-1	6	/	/
C=CCNC(=O)Cn1nc(-c2ccccc2)ccc1=O	2	-1	1	0	-4	/	/
CC(C)(C)OC(=O)CC1(C#N)c2ccccc2C(Br)=CN1C(=O)c1ccccc1 (stereo not given)	4	0	2	-3	9	/	/
N#Cc1cccc(-n2nnnc2-c2ccc3c(c2)OCO3)c1	-7	0	70*	-1	-1	-7	-10
Cc1cc(C)n2nc(N)c(N=Nc3cccc(Cl)c3)c2n1	13	0	99*	-2	3	10	62*
